Holding throughout (format): functional
Assay [1] concerns Staphylococcus aureus. In words: Inhibition of NorA pump in fluoroquinolone-resistant Staphylococcus aureus SA1199B assessed as drug level causing 4-fold reduction of Norfloxacin MIC. In short, it runs like this: (§1)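 SA-1199B, which overexpresses NorA, tested by dilution MIC. Norfloxacin MIC measured with and without added test agent. Potentiation expressed as the fold reduction of the norfloxacin MIC relative to norfloxacin alone, at the stated agent concentration.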

Assay [2] deals with Staphylococcus aureus. Kind of assay: Inhibition of NorA pump in fluoroquinolone-resistant Staphylococcus aureus SA1199B assessed as drug level causing reduction of Norfloxacin MIC. In short, it runs like this:
as §1

In assay [3] the test system is Staphylococcus aureus. In words: Antimicrobial activity against fluoroquinolone-resistant Staphylococcus aureus SA1199B. An outline of the steps:
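S. aureus SA-1199B, which overexpresses the NorA MDR efflux pump. MIC determined by the standard dilution method for aerobically growing bacteria.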

The test system of assay [4] is Staphylococcus aureus. In words: Inhibition of NorA pump in fluoroquinolone-resistant Staphylococcus aureus SA1199B assessed as drug level causing 8-fold reduction of Norfloxacin MIC. In short, it runs like this:
as §1

The test system of assay [5] is Staphylococcus aureus. Kind of assay: Inhibition of NorA pump in fluoroquinolone-resistant Staphylococcus aureus SA1199B assessed as drug level causing 16-fold reduction of Norfloxacin MIC. In short, it runs like this: as §1
For assay [6], the system named is Staphylococcus aureus. In words: Inhibition of NorA pump in fluoroquinolone-resistant Staphylococcus aureus SA1199B assessed as drug level causing 2-fold reduction of Norfloxacin MIC. In short, it runs like this: as §1

Converted amounts (≈) assume the structure as drawn.

On to `COc1ccc(/C=C/C(=O)NCCc2ccccc2)cc1OC`, for which the Activity with Staphylococcus aureus [1] amounted to 322 µM. In the case of `COc1ccc(CCC(=O)NCCc2ccc(O)c(O)c2)cc1OC`, in the assay on Staphylococcus aureus [2], the Activity turned out to be 290 µM.

As to `COc1ccc(/C=C/C(=O)NCCc2c[nH]c3ccccc23)cc1OC`, the Activity in the assay with Staphylococcus aureus [1] came out at 29 µM; in the assay with Staphylococcus aureus [4] it was 57 µM; with Staphylococcus aureus [5], 286 µM. In the assay on Staphylococcus aureus [3], the MIC was more than 366 µM. Turning to `COc1ccc(/C=C/C(=O)NCCc2ccc(O)c(O)c2)cc1OC`, the Activity in the assay on Staphylococcus aureus [1] was found to be 146 µM; in the assay on Staphylococcus aureus [4], 292 µM.

On to `COc1ccc(/C=C/C(=O)NCCc2ccc(OC)c(OC)c2)cc1OC`, for which the Activity is 54 µM in the assay on Staphylococcus aureus [6] and 162 µM in the assay on Staphylococcus aureus [4]. Consider `COc1cc(/C=C/C(=O)NCCc2ccc(O)c(O)c2)cc(OC)c1OC`, for which the Activity with Staphylococcus aureus [1] was 268 µM. On to `COc1ccc(/C=C/C(=O)NCCc2cc(O)c(O)c(O)c2)cc1OC`, for which the MIC in the assay with Staphylococcus aureus [3] was 356 µM (≈ 128 µg/mL). For the same compound, the Activity in the assay on Staphylococcus aureus [2] was 56 µM. In the case of `O=C(/C=C/c1ccccc1)NCCc1ccc(O)c(O)c1`, the results for the Activity with Staphylococcus aureus [1] and in the assay with Staphylococcus aureus [5] were 70 µM and 353 µM, respectively. Moreover, in the assay on Staphylococcus aureus [3], the MIC is more than 452 µM. Turning to `O=C(/C=C/c1ccc(O)c(O)c1)NCCc1ccc(O)c(O)c1`, the Activity in the assay on Staphylococcus aureus [1] was 63 µM; with Staphylococcus aureus [4] it was 317 µM. This compound had an MIC against Staphylococcus aureus [3] not below 406 µM. For the compound `CCn1cc(C(=O)O)c(=O)c2cc(F)c(N3CCNCC3)cc21` [NORFLOXACIN], the MIC with Staphylococcus aureus [3] stood at 100 µM (≈ 31.9 µg/mL).

For `COC(=O)[C@H]1[C@H]2C[C@@H]3c4[nH]c5cc(OC)ccc5c4CCN3C[C@H]2C[C@@H](OC(=O)c2cc(OC)c(OC)c(OC)c2)[C@@H]1OC` [RESERPINE], the MIC in the assay with Staphylococcus aureus [4] (Staphylococcus aureus, SA1199B) worked out at 33 µM (≈ 20.1 µg/mL).

Source of the values: ChEMBL document CHEMBL1139132, “N-caffeoylphenalkylamide derivatives as bacterial efflux pump inhibitors” (2007).
